Consider 22 compounds from ChEMBL document CHEMBL1821556, “Structure-activity relationships of antitubercular nitroimidazoles. 3. Exploration of the linker and lipophilic tail of ((s)-2-nitro-6,7-dihydro-5H-imidazo[2,1-b][1,3]oxazin-6-yl)-(4-trifluoromethoxybenzyl)amine (6-amino PA-824)” (J Med Chem, 2011).

Values after ≈ are worked out from the molar mass of the structure shown.

One assay relates to Mycobacterium tuberculosis. Briefly: Antitubercular activity against Mycobacterium tuberculosis. Type of assay: functional. In a few lines: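 Whole-cell assay against replicating Mtb, scored as MIC99 in μM. Run multiple times in two independent laboratories, with discrepant results repeated until concordant. Values are averages of multiple measurements ± SD.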
As to `O=[N+]([O-])c1cn2c(n1)OC[C@@H](NCc1ccc(OC(F)(F)F)cc1Br)C2`, the MIC99 (as a rule, an inhibitory concentration at the 99% level, which refers to growth in some studies and to a panel of isolates in others) amounted to 0.09 µM (≈ 0.0393 µg/mL).
Same read-out and setting: then `O=[N+]([O-])c1cn2c(n1)OC[C@@H](NCc1ccc(OC(F)(F)F)cc1N1CCCCC1)C2`, with 0.21 µM (≈ 0.0927 µg/mL).
On to `O=[N+]([O-])c1cn2c(n1)OC[C@@H](NCc1ccc(OC(F)(F)F)cc1N1CCOCC1)C2`, for which the MIC99 amounted to 0.15 µM (≈ 0.0665 µg/mL).
Compound `CN1CCN(c2cc(OC(F)(F)F)ccc2CN[C@@H]2COc3nc([N+](=O)[O-])cn3C2)CC1` yielded an MIC99 of 2.2 µM (≈ 1 µg/mL).
With `O=[N+]([O-])c1cn2c(n1)OC[C@@H](OCc1ccc(OC(F)(F)F)c(F)c1)C2`, the MIC99 amounted to 0.17 µM (≈ 0.0641 µg/mL).
Compound `COc1cc(CN[C@@H]2COc3nc([N+](=O)[O-])cn3C2)ccc1OC(F)(F)F` displayed an MIC99 of 0.07 µM (≈ 0.0272 µg/mL).
Same read-out and setting: for `COc1cc(CO[C@@H]2COc3nc([N+](=O)[O-])cn3C2)ccc1OC(F)(F)F` the value was 0.13 µM (≈ 0.0506 µg/mL); for `O=[N+]([O-])c1cn2c(n1)OC[C@@H](OCc1ccc(OC(F)(F)F)c(O)c1)C2`, 0.14 µM (≈ 0.0525 µg/mL).
As for `COC(=O)c1cc(CN[C@@H]2COc3nc([N+](=O)[O-])cn3C2)ccc1OC(F)(F)F`, the MIC99 is 0.14 µM (≈ 0.0583 µg/mL).
On the same count and under the same terms, for `O=[N+]([O-])c1cn2c(n1)OC[C@@H](NCc1ccc(OC(F)(F)F)c(N3CCOCC3)c1)C2` the value was 0.15 µM (≈ 0.0665 µg/mL); for `CN1CCN(c2cc(CN[C@@H]3COc4nc([N+](=O)[O-])cn4C3)ccc2OC(F)(F)F)CC1`, 0.17 µM (≈ 0.0776 µg/mL); for `O=[N+]([O-])c1cn2c(n1)OC[C@@H](NCc1ccc(OC(F)(F)F)cc1)C2`, 0.36 µM (≈ 0.129 µg/mL).
Regarding `O=[N+]([O-])c1cn2c(n1)OC[C@@H](NC(c1ccc(OC(F)(F)F)cc1)c1ncco1)C2` (mixture of isomers), the MIC99 came out at 0.4 µM.
With `CC(N[C@@H]1COc2nc([N+](=O)[O-])cn2C1)c1ccc(OC(F)(F)F)cc1` (mixture of isomers), the MIC99 amounted to 0.44 µM.
On the same count and under the same terms, then `O=[N+]([O-])c1cn2c(n1)OC[C@@H](NC(c1ccc(OC(F)(F)F)cc1)c1ncc[nH]1)C2` (mixture of isomers), with 0.52 µM.
Still for that read-out and setting: then `CCC(N[C@@H]1COc2nc([N+](=O)[O-])cn2C1)c1ccc(OC(F)(F)F)cc1` (mixture of isomers), with 0.36 µM.
The same measure, in the same setting: for `CCCC(N[C@@H]1COc2nc([N+](=O)[O-])cn2C1)c1ccc(OC(F)(F)F)cc1` (mixture of isomers) the value was 0.27 µM.
With `CCCCC(N[C@@H]1COc2nc([N+](=O)[O-])cn2C1)c1ccc(OC(F)(F)F)cc1` (mixture of isomers), the MIC99 was determined as 0.15 µM.
In the case of `NC(=O)C(N[C@@H]1COc2nc([N+](=O)[O-])cn2C1)c1ccc(OC(F)(F)F)cc1` (mixture of isomers), the MIC99 turned out to be 0.41 µM.
On the same count and under the same terms, then `O=[N+]([O-])c1cn2c(n1)OC[C@@H](NC(CO)c1ccc(OC(F)(F)F)cc1)C2` (mixture of isomers), with 0.3 µM; and `O=[N+]([O-])c1cn2c(n1)OC[C@@H](NC(CCO)c1ccc(OC(F)(F)F)cc1)C2` (mixture of isomers), with 0.13 µM; and `O=[N+]([O-])c1cn2c(n1)OC[C@@H](OCc1ccc(OC(F)(F)F)cc1)C2` [PRETOMANID], with 0.63 µM (≈ 0.226 µg/mL).

Another assay has as its system Mycobacterium tuberculosis. Nature of the assay: Bactericidal activity against Mycobacterium tuberculosis assessed as minimum concentration required for anaerobicidal activity. Type of assay: functional. In a few lines: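 Minimum anaerobicidal concentration (μM) against non-replicating Mtb. Run multiple times in two independent laboratories, with discrepant results repeated until concordant. Values are averages of multiple measurements ± SD.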
Regarding `O=[N+]([O-])c1cn2c(n1)OC[C@@H](NCc1ccc(OC(F)(F)F)cc1Br)C2`, the Activity is 2 µM.
The same measure, in the same setting: for `O=[N+]([O-])c1cn2c(n1)OC[C@@H](NCc1ccc(OC(F)(F)F)cc1N1CCCCC1)C2` the value was 11 µM.
`O=[N+]([O-])c1cn2c(n1)OC[C@@H](NCc1ccc(OC(F)(F)F)cc1N1CCOCC1)C2`: the Activity worked out at 10 µM.
With `CN1CCN(c2cc(OC(F)(F)F)ccc2CN[C@@H]2COc3nc([N+](=O)[O-])cn3C2)CC1`, the Activity came out at 33 µM.
On the same count and under the same terms, then `O=[N+]([O-])c1cn2c(n1)OC[C@@H](OCc1ccc(OC(F)(F)F)c(F)c1)C2`, with 7.5 µM.
Consider `COc1cc(CN[C@@H]2COc3nc([N+](=O)[O-])cn3C2)ccc1OC(F)(F)F`, for which the Activity stood at 2.1 µM.
On the same count and under the same terms, for `COc1cc(CO[C@@H]2COc3nc([N+](=O)[O-])cn3C2)ccc1OC(F)(F)F` the value was 4.2 µM; for `O=[N+]([O-])c1cn2c(n1)OC[C@@H](OCc1ccc(OC(F)(F)F)c(O)c1)C2`, 8.3 µM.
On the same count and under the same terms, for `COC(=O)c1cc(CN[C@@H]2COc3nc([N+](=O)[O-])cn3C2)ccc1OC(F)(F)F` the value was 11 µM.
Regarding `O=[N+]([O-])c1cn2c(n1)OC[C@@H](NCc1ccc(OC(F)(F)F)c(N3CCOCC3)c1)C2`, the Activity was determined as 7 µM.
In the case of `CN1CCN(c2cc(CN[C@@H]3COc4nc([N+](=O)[O-])cn4C3)ccc2OC(F)(F)F)CC1`, the Activity amounted to 7.8 µM.
The same measure, in the same setting: for `O=[N+]([O-])c1cn2c(n1)OC[C@@H](NCc1ccc(OC(F)(F)F)cc1)C2` the value was 14 µM.
Regarding `O=[N+]([O-])c1cn2c(n1)OC[C@@H](NC(c1ccc(OC(F)(F)F)cc1)c1ncco1)C2` (mixture of isomers), the Activity stood at 7.8 µM.
`CC(N[C@@H]1COc2nc([N+](=O)[O-])cn2C1)c1ccc(OC(F)(F)F)cc1` (mixture of isomers): the Activity was 5.6 µM.
On the same count and under the same terms, for `O=[N+]([O-])c1cn2c(n1)OC[C@@H](NC(c1ccc(OC(F)(F)F)cc1)c1ncc[nH]1)C2` (mixture of isomers) the value was 17 µM; for `CCC(N[C@@H]1COc2nc([N+](=O)[O-])cn2C1)c1ccc(OC(F)(F)F)cc1` (mixture of isomers), 3.1 µM; for `CCCC(N[C@@H]1COc2nc([N+](=O)[O-])cn2C1)c1ccc(OC(F)(F)F)cc1` (mixture of isomers), 3.8 µM.
On the same count and under the same terms, then `CCCCC(N[C@@H]1COc2nc([N+](=O)[O-])cn2C1)c1ccc(OC(F)(F)F)cc1` (mixture of isomers), with 4.4 µM; and `NC(=O)C(N[C@@H]1COc2nc([N+](=O)[O-])cn2C1)c1ccc(OC(F)(F)F)cc1` (mixture of isomers), with 30 µM.
For the compound `O=[N+]([O-])c1cn2c(n1)OC[C@@H](NC(CO)c1ccc(OC(F)(F)F)cc1)C2` (mixture of isomers), the Activity amounted to 11 µM.
Same read-out and setting: for `O=[N+]([O-])c1cn2c(n1)OC[C@@H](NC(CCO)c1ccc(OC(F)(F)F)cc1)C2` (mixture of isomers) the value was 23 µM; for `O=[N+]([O-])c1cn2c(n1)OC[C@@H](OCc1ccc(OC(F)(F)F)cc1)C2` [PRETOMANID], 8.8 µM.
